Series [1] concerns Rattus norvegicus. Nature of the series: (§1) Oral bioavailability in Sprague-Dawley rat at 5 mg/kg. The class given is ADME, organism-based. The note with it: in vivo, BLD = below limit of detection. A digest of the protocol: (§2)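 Dosing was oral at 5 mg/kg and IV at 1 mg/kg (n = 3 each). Bioavailability was calculated from jugular vein drug concentrations after oral administration relative to IV administration. Limit of detection 0.5 ng/mL.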

Series [2] concerns Hepatitis C virus. Nature of the series: Antiviral activity against HCV genotype 1b transfected in human hepatoma cell assessed as inhibition of viral replication. The class given is functional, organism-based, Hepacivirus hominis.
Series [3] concerns Hepatitis C virus. Nature of the series: Antiviral activity against HCV genotype 1a transfected in human hepatoma cell assessed as inhibition of viral replication. The class given is functional, organism-based, Hepacivirus hominis. The note with it: subtype 1a.
Series [4] can be described thus: Inhibition of HCV genotype 1 a NS3/4A protease by FRET assay. Also noted: species or system Hepatitis C virus subtype 1a.
Series [5] is described as follows: Clearance in Sprague-Dawley rat at 1 mg/kg, iv. The class given is ADME, organism-based. Set-up: dose 1 mg/kg, route intravenous. The settings on record: in vivo. Put shortly:
(§3)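 Rats (n = 3 per route) received compound orally at 5 mg/kg or intravenously at 1 mg/kg. Plasma drug levels were measured with a limit of detection of 0.5 ng/mL, and no PK data were generated for samples below it.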

For series [6], the system named is Rattus norvegicus. The experiment in a line: Metabolic absorption in Sprague-Dawley rat at 5 mg/kg, po. The class given is ADME, organism-based. Set-up: dose 5 mg/kg, route oral. The note with it: in vivo. Put shortly: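 Rats (n = 3 per route) were dosed orally at 5 mg/kg and intravenously at 1 mg/kg. Value calculated from portal vein drug concentrations after oral dosing relative to those after IV dosing. Limit of detection 0.5 ng/mL.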

For series [7], the system named is Rattus norvegicus. The experiment in a line: (§4) AUC (0 to infinity) in Sprague-Dawley rat at 5 mg/kg, po. The class given is ADME, organism-based, Plasma. Set-up: time infinity, dose 5 mg/kg, route oral. The settings on record: in vivo, BLD = below limit of detection. A digest of the protocol:
as §3

Series [8] can be described thus: as §1. The class given is ADME, organism-based. The note with it: Sprague-Dawley, in vivo. A digest of the protocol:
as §2

A short description of series [9]: as §4. In kind it is ADME, organism-based, Plasma. Set-up: time infinity, dose 5 mg/kg, route oral. The note with it: Sprague-Dawley, plasma. A digest of the protocol: as §3

pEC50, pIC50: −log10 of the molar value.

With `O=C(N[C@H]1CCCCC/C=C\[C@@H]2C[C@@]2(C(=O)NS(=O)(=O)c2ccc3c(c2)B(O)OC3)NC(=O)[C@@H]2C[C@@H](OC(=O)N3Cc4cccc(F)c4C3)CN2C1=O)OC1CCCC1`, the F entry in the series on Rattus norvegicus [1] is on record as “BLD”. For the same compound, the pEC50 (usually the negative decadic logarithm of the EC50, by convention in mol/L) in the series with Hepatitis C virus [2] was 8.10; in the series with Hepatitis C virus [3], 7.18. The pIC50 (commonly the IC50 on a negative log10 scale, so that one unit is a factor of ten) in series [4] was 9.10. The clearance (in general, the rate of elimination divided by the concentration) in series [5] was 111 mL/min/kg. The Activity result in the series on Rattus norvegicus [6] (BLD = below limit of detection) is on record as “BLD”. The AUC entry in the series on Rattus norvegicus [7] is listed as “BLD”.
As for `O=C(N[C@H]1CCCCC/C=C\[C@@H]2C[C@@]2(C(=O)NS(=O)(=O)c2ccc3c(c2)COB3O)NC(=O)[C@@H]2C[C@@H](OC(=O)N3Cc4cccc(F)c4C3)CN2C1=O)OC1CCCC1`, the results for the pEC50 with Hepatitis C virus [2] and in the series with Hepatitis C virus [3] were 7.92 and 7.15, respectively. The compound further gave a pIC50 in series [4] of 9.10.
As for `C=C[C@@H]1C[C@]1(NC(=O)[C@@H]1C[C@@H]2CN1C(=O)[C@H](C(C)(C)C)NC(=O)OCC(C)(C)CCCCc1cccc3c1CN(C3)C(=O)O2)C(=O)NS(=O)(=O)c1ccc2c(c1)B(O)OC2`, the values for the pEC50 in the series on Hepatitis C virus [2] and with Hepatitis C virus [3] were 7.70 and 7.11, respectively. The compound further had a pIC50 in series [4] of 9.40.
Taken in the same sequence, the figures for `C=C[C@@H]1C[C@]1(NC(=O)[C@@H]1C[C@@H]2CN1C(=O)[C@H](C(C)(C)C)NC(=O)OCC(C)(C)CCCCc1cccc3c1CN(C3)C(=O)O2)C(=O)NS(=O)(=O)c1ccc2c(c1)COB2O` were 7.82, 7.18 and 9.22.
In the case of `C=C[C@@H]1C[C@]1(NC(=O)[C@@H]1C[C@@H]2CN1C(=O)[C@H](C(C)(C)C)NC(=O)OCC(C)(C)CCCCc1cccc3c1CN(C3)C(=O)O2)C(=O)NS(=O)(=O)c1cccc2c1COB2O`, the bioavailability (as a rule, dose-corrected exposure relative to a reference, in per cent) in [8] turned out to be 1.2%. Besides, the pEC50 in the series on Hepatitis C virus [2] is 7.92; in the series on Hepatitis C virus [3], 7.28. The compound further gave a pIC50 in [4] of 9.52. In [5], this compound showed a clearance of 82 mL/min/kg. This compound gave an Activity with Rattus norvegicus [6] of 1.6%. The AUC(0-inf) (usually the area under the concentration-time curve extrapolated to infinity) in series [9] amounted to 14 ng·h/mL.
In [8], `CC(C)(C)OC(=O)N[C@H]1CCCCC/C=C\[C@@H]2C[C@@]2(C(=O)NS(=O)(=O)C2CC2)NC(=O)[C@@H]2C[C@@H](OC(=O)N3Cc4cccc(F)c4C3)CN2C1=O` [DANOPREVIR] displayed a bioavailability of 20%. The results for the negative-log EC50 (pEC50) with Hepatitis C virus [2] and in the series on Hepatitis C virus [3] were 8.96 and 9.00, respectively. For the same compound, the pIC50 in series [4] was 9.40. In series [5], this compound gave a clearance of 10.7 mL/min/kg. This compound displayed an Activity with Rattus norvegicus [6] of 17.4%. The compound also gave an AUC(0-inf) in [9] of 1750 ng·h/mL.

The record behind these values is ChEMBL document CHEMBL1287735, “Synthesis of new acylsulfamoyl benzoxaboroles as potent inhibitors of HCV NS3 protease” (Bioorg Med Chem Lett, 2010).
